Results published in ChEMBL document CHEMBL1147076, “Antitumor activity of MLN8054, an orally active small-molecule inhibitor of Aurora A kinase” (Proc Natl Acad Sci U S A, 2007).
Active and inactive are the calls of the source. No cut-off for these calls is given here.

Experiments:
[1] = target: Ephrin type-B receptor 2 (Homo sapiens) (UniProt P29323); test: Activity of human EphB2 kinase at 1 uM
Outline: (§1)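 Single-point kinase profiling: each kinase in a 226-kinase panel tested with compound at 1 μM and ATP at 10 μM in every assay, run by an external screening service.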

[2] = target: Tyrosine-protein kinase Fer (Homo sapiens) (UniProt P16591); test: Activity of human Fer kinase at 1 uM; outline: as §1
[3] = target: Fibroblast growth factor receptor 1 (Homo sapiens) (UniProt P11362); test: Activity of human FGFR1 kinase at 1 uM; outline: as §1
Fibroblast growth factor receptor 1 (Homo sapiens), sequence (P11362 22-822 limits assumed): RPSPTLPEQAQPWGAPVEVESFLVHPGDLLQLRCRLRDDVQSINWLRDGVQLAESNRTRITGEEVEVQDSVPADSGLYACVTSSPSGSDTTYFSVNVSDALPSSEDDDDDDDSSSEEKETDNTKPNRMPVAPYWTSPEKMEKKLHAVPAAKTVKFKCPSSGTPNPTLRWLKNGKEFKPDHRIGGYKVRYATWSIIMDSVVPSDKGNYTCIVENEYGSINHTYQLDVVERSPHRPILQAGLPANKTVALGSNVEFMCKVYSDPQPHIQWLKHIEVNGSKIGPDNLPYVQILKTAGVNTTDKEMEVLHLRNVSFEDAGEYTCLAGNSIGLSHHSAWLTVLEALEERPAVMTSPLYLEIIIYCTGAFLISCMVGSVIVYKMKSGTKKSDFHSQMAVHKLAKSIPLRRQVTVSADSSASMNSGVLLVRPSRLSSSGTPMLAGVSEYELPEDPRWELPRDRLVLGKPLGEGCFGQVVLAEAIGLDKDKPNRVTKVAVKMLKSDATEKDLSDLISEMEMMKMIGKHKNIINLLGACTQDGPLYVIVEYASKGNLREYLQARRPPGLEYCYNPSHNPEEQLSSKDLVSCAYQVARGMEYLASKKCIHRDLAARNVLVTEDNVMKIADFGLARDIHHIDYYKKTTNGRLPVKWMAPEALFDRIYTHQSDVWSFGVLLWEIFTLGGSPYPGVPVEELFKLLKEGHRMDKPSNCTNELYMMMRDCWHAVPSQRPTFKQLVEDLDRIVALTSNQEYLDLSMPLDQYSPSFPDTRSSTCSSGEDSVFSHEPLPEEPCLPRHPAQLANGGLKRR

[4] = target: Vascular endothelial growth factor receptor 1 (Homo sapiens) (UniProt P17948); test: Activity of human Flt1 kinase at 1 uM; outline: as §1
[5] = target: G protein-coupled receptor kinase 5 (Homo sapiens) (UniProt P34947); test: Activity of human GRK5 kinase at 1 uM; outline: as §1
[6] = target: Serine/threonine-protein kinase STK11 (Homo sapiens) (UniProt Q15831); test: Activity of human LKB1 kinase at 1 uM
[7] = target: Serine/threonine-protein kinase 10 (Homo sapiens) (UniProt O94804); test: Activity of human LOK kinase at 1 uM
[8] = target: Maternal embryonic leucine zipper kinase (Homo sapiens) (UniProt Q14680); test: Activity of human MELK kinase at 1 uM; outline: as §1
Maternal embryonic leucine zipper kinase (Homo sapiens), sequence (Q14680 whole entry, looked up): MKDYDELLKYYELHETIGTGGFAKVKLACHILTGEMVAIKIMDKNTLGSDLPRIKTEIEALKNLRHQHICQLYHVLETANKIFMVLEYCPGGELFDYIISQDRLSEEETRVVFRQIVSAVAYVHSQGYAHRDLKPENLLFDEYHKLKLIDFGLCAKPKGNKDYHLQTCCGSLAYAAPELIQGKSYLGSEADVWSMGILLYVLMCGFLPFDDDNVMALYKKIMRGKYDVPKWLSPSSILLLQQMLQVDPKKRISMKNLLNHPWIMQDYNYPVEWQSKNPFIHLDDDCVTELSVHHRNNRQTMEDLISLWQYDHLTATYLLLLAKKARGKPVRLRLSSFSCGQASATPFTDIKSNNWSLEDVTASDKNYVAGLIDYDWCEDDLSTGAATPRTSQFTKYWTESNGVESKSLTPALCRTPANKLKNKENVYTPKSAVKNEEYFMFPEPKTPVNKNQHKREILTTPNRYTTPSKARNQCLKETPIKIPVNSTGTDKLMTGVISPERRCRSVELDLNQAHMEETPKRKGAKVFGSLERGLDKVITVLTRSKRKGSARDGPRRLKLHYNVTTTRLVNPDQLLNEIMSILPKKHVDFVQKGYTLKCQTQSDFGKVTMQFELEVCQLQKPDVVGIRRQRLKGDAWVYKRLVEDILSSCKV

[9] = target: Dual specificity mitogen-activated protein kinase kinase 4 (Mus musculus) (UniProt P47809); test: Activity of mouse MKK4 kinase at 1 uM
Outline: (§2)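 Single-point screen in a 226-kinase panel run by an outside service. Test compound at 1 μM with ATP at 10 μM in every assay. Other assay conditions are not given.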

[10] = target: Dual specificity mitogen-activated protein kinase kinase 7 (Homo sapiens) (UniProt O14733); test: Activity of human MKK7-beta kinase at 1 uM
Dual specificity mitogen-activated protein kinase kinase 7 (Homo sapiens), sequence (O14733 whole entry): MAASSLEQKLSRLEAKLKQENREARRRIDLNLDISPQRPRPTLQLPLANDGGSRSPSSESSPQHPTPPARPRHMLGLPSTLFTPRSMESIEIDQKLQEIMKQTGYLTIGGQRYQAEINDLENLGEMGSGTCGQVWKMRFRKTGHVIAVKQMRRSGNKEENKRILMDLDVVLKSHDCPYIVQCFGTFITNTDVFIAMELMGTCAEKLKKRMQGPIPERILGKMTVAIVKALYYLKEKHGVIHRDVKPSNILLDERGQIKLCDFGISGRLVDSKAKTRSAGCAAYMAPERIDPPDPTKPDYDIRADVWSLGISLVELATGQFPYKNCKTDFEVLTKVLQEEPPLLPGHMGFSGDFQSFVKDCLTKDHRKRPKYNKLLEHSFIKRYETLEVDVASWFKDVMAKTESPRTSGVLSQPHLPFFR

[11] = target: Myosin light chain kinase, smooth muscle (Homo sapiens) (UniProt Q15746); test: Activity of human MLCK kinase at 1 uM
[12] = target: Serine/threonine-protein kinase MRCK alpha (Homo sapiens) (UniProt Q5VT25); test: Activity of human MRCKalpha kinase at 1 uM
[13] = target: Ribosomal protein S6 kinase alpha-4 (Homo sapiens) (UniProt O75676); test: Activity of human MSK2 kinase at 1 uM; outline: as §1
[14] = target: Serine/threonine-protein kinase Nek6 (Homo sapiens) (UniProt Q9HC98); test: Activity of human NEK6 kinase at 1 uM; outline: as §2
Serine/threonine-protein kinase Nek6 (Homo sapiens), sequence (Q9HC98 whole entry): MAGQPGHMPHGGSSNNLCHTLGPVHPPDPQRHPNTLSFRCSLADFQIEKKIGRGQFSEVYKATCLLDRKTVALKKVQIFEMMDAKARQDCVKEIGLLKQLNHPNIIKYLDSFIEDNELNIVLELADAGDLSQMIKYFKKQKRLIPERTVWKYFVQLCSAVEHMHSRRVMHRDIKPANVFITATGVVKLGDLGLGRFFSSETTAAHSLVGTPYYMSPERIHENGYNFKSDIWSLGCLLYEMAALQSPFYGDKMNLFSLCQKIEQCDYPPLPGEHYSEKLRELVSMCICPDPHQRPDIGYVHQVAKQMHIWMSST

[15] = target: Serine/threonine-protein kinase PAK 2 (Homo sapiens) (UniProt Q13177); test: Activity of human PAK2 kinase at 1 uM; outline: as §2
[16] = target: Protein kinase C beta type (Homo sapiens) (UniProt P05771); test: Activity of human PKC-beta-2 kinase at 1 uM; outline: as §2
[17] = target: Protein kinase C delta type (Homo sapiens) (UniProt Q05655); test: Activity of human PKCdelta kinase at 1 uM; outline: as §1
[18] = target: Serine/threonine-protein kinase N2 (Homo sapiens) (UniProt Q16513); test: Activity of human PRK2 kinase at 1 uM; outline: as §2
[19] = target: cAMP-dependent protein kinase catalytic subunit PRKX (Homo sapiens) (UniProt P51817); test: Activity of human PrKX kinase at 1 uM; outline: as §2
cAMP-dependent protein kinase catalytic subunit PRKX (Homo sapiens), sequence (P51817 whole entry): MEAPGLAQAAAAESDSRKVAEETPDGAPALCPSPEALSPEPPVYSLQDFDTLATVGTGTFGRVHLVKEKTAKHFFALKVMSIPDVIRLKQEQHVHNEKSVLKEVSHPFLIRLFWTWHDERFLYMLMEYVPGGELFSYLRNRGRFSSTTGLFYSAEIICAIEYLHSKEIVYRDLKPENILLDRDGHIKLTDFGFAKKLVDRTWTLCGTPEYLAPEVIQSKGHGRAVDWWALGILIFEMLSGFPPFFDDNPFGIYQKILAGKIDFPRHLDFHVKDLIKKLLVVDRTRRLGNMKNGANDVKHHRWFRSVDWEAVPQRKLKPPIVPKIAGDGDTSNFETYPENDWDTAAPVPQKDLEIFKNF

[20] = target: Tyrosine-protein kinase FRK (Homo sapiens) (UniProt P42685); test: Activity of human PTK5 kinase at 1 uM; outline: as §2
[21] = target: Rho-associated protein kinase 2 (Homo sapiens) (UniProt O75116); test: Activity of human ROCK2 kinase at 1 uM; outline: as §2
[22] = target: Macrophage-stimulating protein receptor (Homo sapiens) (UniProt Q04912); test: Activity of human Ron kinase at 1 uM; outline: as §2
[23] = target: Mitogen-activated protein kinase 14 (Homo sapiens) (UniProt Q16539); test: Activity of human SAPK2a kinase at 1 uM
Outline: (§3)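 Single-concentration screen across a 226-kinase panel run by an outside provider; test compound at 1 μM with 10 μM ATP in every assay. Other conditions not detailed.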

[24] = target: Mitogen-activated protein kinase 13 (Homo sapiens) (UniProt O15264); test: Activity of human SAPK4 kinase at 1 uM; outline: as §2
[25] = target: SRSF protein kinase 1 (Homo sapiens) (UniProt Q96SB4); test: Activity of human SRPK1 kinase at 1 uM; outline: as §3
SRSF protein kinase 1 (Homo sapiens), sequence (Q96SB4 whole entry): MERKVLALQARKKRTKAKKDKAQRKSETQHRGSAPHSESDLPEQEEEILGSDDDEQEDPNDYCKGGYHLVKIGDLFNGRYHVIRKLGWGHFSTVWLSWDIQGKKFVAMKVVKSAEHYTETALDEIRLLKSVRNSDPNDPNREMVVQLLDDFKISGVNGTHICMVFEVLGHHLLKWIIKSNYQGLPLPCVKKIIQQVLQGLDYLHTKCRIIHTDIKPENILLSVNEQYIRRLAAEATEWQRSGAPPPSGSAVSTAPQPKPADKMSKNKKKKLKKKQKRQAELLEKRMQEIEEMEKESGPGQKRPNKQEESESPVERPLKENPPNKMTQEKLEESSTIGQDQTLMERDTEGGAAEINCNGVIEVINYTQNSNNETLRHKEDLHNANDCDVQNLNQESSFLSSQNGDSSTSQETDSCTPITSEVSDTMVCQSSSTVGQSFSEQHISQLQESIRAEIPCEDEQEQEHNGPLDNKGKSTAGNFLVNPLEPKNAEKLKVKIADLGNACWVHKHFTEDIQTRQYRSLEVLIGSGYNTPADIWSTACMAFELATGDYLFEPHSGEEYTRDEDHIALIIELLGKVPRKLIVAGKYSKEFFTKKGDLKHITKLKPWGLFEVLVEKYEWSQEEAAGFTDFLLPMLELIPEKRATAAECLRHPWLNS

[26] = target: SRSF protein kinase 2 (Homo sapiens) (UniProt P78362); test: Activity of human SRPK2 kinase at 1 uM; outline: as §2
[27] = target: Testis-specific serine/threonine-protein kinase 2 (Homo sapiens) (UniProt Q96PF2); test: Activity of human TSSK2 kinase at 1 uM; outline: as §2
[28] = target: Angiopoietin-1 receptor (Homo sapiens) (UniProt Q02763); test: Activity of human Tie2 kinase at 1 uM; outline: as §2
Angiopoietin-1 receptor (Homo sapiens), sequence (Q02763 whole entry): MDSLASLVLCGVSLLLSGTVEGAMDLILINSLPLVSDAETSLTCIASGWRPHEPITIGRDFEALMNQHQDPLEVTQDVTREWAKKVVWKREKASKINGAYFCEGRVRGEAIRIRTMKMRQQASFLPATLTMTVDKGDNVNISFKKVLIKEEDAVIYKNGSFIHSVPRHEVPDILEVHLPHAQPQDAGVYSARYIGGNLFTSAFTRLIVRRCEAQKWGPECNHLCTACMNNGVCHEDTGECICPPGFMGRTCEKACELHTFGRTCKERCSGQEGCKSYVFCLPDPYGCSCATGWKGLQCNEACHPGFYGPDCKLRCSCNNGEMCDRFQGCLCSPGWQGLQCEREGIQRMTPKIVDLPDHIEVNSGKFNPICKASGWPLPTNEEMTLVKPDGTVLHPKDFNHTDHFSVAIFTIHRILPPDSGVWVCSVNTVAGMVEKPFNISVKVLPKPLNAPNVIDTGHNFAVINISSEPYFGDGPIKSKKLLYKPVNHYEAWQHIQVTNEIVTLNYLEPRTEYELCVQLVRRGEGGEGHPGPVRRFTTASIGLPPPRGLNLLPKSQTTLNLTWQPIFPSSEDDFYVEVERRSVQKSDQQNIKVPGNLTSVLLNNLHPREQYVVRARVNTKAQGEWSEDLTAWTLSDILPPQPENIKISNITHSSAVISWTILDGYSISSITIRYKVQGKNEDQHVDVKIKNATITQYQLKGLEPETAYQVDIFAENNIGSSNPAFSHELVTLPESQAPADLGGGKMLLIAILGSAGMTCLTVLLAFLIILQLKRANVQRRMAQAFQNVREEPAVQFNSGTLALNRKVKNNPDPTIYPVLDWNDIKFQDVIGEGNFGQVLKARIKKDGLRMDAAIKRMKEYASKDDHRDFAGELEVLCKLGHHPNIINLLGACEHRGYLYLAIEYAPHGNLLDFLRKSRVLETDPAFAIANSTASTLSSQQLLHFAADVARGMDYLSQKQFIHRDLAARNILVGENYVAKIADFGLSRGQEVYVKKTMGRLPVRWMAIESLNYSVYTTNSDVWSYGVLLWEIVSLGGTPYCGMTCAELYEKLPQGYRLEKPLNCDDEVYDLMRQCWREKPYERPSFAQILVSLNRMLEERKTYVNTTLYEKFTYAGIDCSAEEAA

[29] = target: Death-associated protein kinase 2 (Homo sapiens) (UniProt Q9UIK4); test: Activity of human DAPK2 kinase at 1 uM; outline: as §1
[30] = target: Ephrin type-A receptor 4 (Homo sapiens) (UniProt P54764); test: Activity of human EphA4 kinase at 1 uM
[31] = Inhibition of PKC by radioactive flashplate assay
[32] = Inhibition of CDK2E by radioactive flashplate assay
[33] = target: Activin receptor type-1B (Homo sapiens) (UniProt P36896); test: Activity of human ALK4 kinase at 1 uM
Activin receptor type-1B (Homo sapiens), sequence (P36896 whole entry): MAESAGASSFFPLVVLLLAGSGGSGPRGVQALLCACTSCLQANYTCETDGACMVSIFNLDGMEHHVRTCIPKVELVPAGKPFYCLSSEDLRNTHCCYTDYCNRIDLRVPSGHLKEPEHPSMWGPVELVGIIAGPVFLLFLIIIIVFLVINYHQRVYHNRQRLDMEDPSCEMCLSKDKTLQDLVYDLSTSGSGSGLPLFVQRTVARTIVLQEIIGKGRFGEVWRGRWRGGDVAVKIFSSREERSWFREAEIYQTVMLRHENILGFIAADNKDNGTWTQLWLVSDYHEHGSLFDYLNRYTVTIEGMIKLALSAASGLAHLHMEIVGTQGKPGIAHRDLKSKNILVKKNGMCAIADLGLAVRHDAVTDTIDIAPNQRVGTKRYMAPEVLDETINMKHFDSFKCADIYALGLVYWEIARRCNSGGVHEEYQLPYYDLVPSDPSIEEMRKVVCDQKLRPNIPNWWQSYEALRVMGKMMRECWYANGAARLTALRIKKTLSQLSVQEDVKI

[34] = target: Mitogen-activated protein kinase kinase kinase 5 (Homo sapiens) (UniProt Q99683); test: Activity of human ASK1 kinase at 1 uM
[35] = target: Calcium/calmodulin-dependent protein kinase type II subunit gamma (Homo sapiens) (UniProt Q13555); test: Activity of human CaMK2gamma kinase at 1 uM; outline: as §1
[36] = target: Calcium/calmodulin-dependent protein kinase type IV (Homo sapiens) (UniProt Q16566); test: Activity of human CaMK4 kinase at 1 uM
Homo sapiens = organism: Homo sapiens; test: Activity of human CDK5/p35 kinase at 1 uM
[37] = target: Serine/threonine-protein kinase Chk1 (Homo sapiens) (UniProt O14757); test: Activity of human CHK1 kinase at 1 uM; outline: as §1
PC-3 [38] = test: Induction of apoptosis in human PC3 cells assessed as PARP cleavage at 0.25 uM after 24 hrs by Western blot method; type: functional, cell-based
PC-3 [39] = test: Induction of apoptosis in human PC3 cells assessed as PARP cleavage at 4 uM after 48 hrs by Western blot method; type: functional, cell-based
MCF7 = test: Antiproliferative activity against human MCF7 cells after 96 hrs by BrdU cell proliferation ELISA; type: functional, cell-based; conditions: MCF7, 96 h
Outline: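 BrdU incorporation proliferation assay on cultured human tumor lines; IC50 values derived from growth inhibition.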

PC-3 [40] = test: Cell cycle arrest in human PC3 cells by accumulation at >4N phase at 1 uM after 48 hrs by flow cytometry relative to control; type: functional
PC-3 [41] = test: Cell cycle arrest in human PC3 cells by accumulation at S phase at 4 uM after 48 hrs by flow cytometry relative to control; type: functional
Outline: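 DNA content profiles by flow cytometry of PC-3 prostate tumor cells exposed to drug diluted in DMSO for 24 or 48 h. Phase distribution was compared with DMSO-treated control cells.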

O=C(O)c1ccc(Nc2ncc3c(n2)-c2ccc(Cl)cc2C(c2c(F)cccc2F)=NC3)cc1 [MLN-8054]
Activity [1]: 69% | Activity [2]: 57% | Activity [3]: 43% | Activity [4]: 65% | Activity [5]: 109% | Activity [6]: 101% | Activity [7]: 95% | Activity [8]: 79% | Activity [9]: 120% | Activity [10]: 95% | Activity [11]: 95% | Activity [12]: 101% | Activity [13]: 106% | Activity [14]: 92% | Activity [15]: 100% | Activity [16]: 100% | Activity [17]: 109% | Activity [18]: 90% | Activity [19]: 99% | Activity [20]: 90% | Activity [21]: 100% | Activity [22]: 94% | Activity [23]: 105% | Activity [24]: 87% | Activity [25]: 105% | Activity [26]: 87% | Activity [27]: 101% | Activity [28]: 51% | Activity [29]: 103% | Activity [30]: 90% | IC50 [31]: > 100 µM | IC50 [32]: > 100 µM | Activity [33]: 115% | Activity [34]: 120% | Activity [35]: 112% | Activity [36]: 104% | Activity (Homo sapiens): 100% | Activity [37]: 109% | Activity (PC-3 [38]): Active | Activity (PC-3 [39]): Active | IC50 (MCF7): 0.67 µM | Activity (PC-3 [40]): 7% | Activity (PC-3 [41]): 4.9%
